According to ChEMBL document CHEMBL3102776, “Synthesis and biological evaluation of farnesylthiosalicylamides as potential anti-tumor agents” (Bioorg Med Chem, 2014):

How the values were obtained:
[1] = Aqueous solubility of the compound in 10% PEG400 aqueous solution after 24 hrs by HPLC analysis; format: physicochemical
In short: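 Roughly 20.0 mg of solid in 5 mL of 10% PEG400 in water. Sonicated 10 min, then stirred 24 h at 25 °C in a water bath. Centrifuged 10 min at 10,000 rpm and the supernatant passed through a microporous membrane. Concentration measured by HPLC against a standard curve.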

MCF7 = assay: Cytotoxicity against human MCF7 cells after 48 hrs by MTT assay; format: functional, cell-based; details: MCF7, 48 h
In short: (§1)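 Cells seeded at 10⁴ per well in DMEM with 10% FBS and grown overnight. Compound at a range of concentrations for 48 h, in triplicate. MTT (5 mg mL⁻¹ stock) added for the last 4 h, formazan dissolved in DMSO, absorbance read at 570 nm. Percent inhibition used to derive IC50. Values are mean ± SEM of at least three independent experiments.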

[2] = Cytotoxicity against human PANC1 cells after 48 hrs by MTT assay; format: functional, cell-based; details: PANC-1, 48 h; in short: as §1
[3] = Cytotoxicity against human SGC7901 cells after 48 hrs by MTT assay; format: functional, cell-based; details: SGC-7901, 48 h; in short: as §1
SK-OV-3 = assay: Cytotoxicity against human SKOV3 cells after 48 hrs by MTT assay; format: functional, cell-based; details: SK-OV-3, 48 h; in short: as §1
EJ = assay: Cytotoxicity against human EJ cells after 48 hrs by MTT assay; format: functional, cell-based; in short: as §1
SMMC-7721 = assay: Cytotoxicity against human SMMC7721 cells after 48 hrs by MTT assay; format: functional, cell-based; details: SMMC-7721, 48 h; in short: as §1
[4] = Cytotoxicity against human H460 cells after 48 hrs by MTT assay; format: functional, cell-based; details: NCI-H460, 48 h; in short: as §1

Row | solubility at 24 h [1] | SMILES | IC50 (MCF7) | IC50 [2] | IC50 [3] | IC50 (SK-OV-3) | IC50 (EJ) | IC50 (SMMC-7721) | IC50 [4]
1 | < 10 µg/mL | CC(C)=CCC/C(C)=C/CC/C(C)=C/CSc1ccccc1C(=O)NCCCCCNC(=O)c1ccccc1SC/C=C(\C)CC/C=C(\C)CCC=C(C)C | > 50 µM | > 50 µM | > 50 µM | 41.9 µM | 39.5 µM | 36.2 µM | 47.1 µM
2 |  | CC(C)=CCC/C(C)=C/CC/C(C)=C/CSc1ccccc1C(=O)N1CCNCC1 | 34.1 µM | 22.5 µM | 25.7 µM | > 50 µM | 27.5 µM | 32.4 µM | 26.3 µM
3 |  | CC(C)=CCC/C(C)=C/CC/C(C)=C/CSc1ccccc1C(=O)NCCCN | 13.7 µM | 11.8 µM | 12.8 µM | 12.3 µM | 17.2 µM | 10.6 µM | 20.4 µM
4 |  | CC(C)=CCC/C(C)=C/CC/C(C)=C/CSc1ccccc1C(=O)N1CCN(C(=O)c2ccccc2SC/C=C(\C)CC/C=C(\C)CCC=C(C)C)CC1 | > 50 µM | > 50 µM | > 50 µM | > 50 µM | > 50 µM | > 50 µM | > 50 µM
5 |  | CC(C)=CCC/C(C)=C/CC/C(C)=C/CSc1ccccc1C(=O)NCCN | 28.7 µM | > 50 µM | 33.8 µM | 31.6 µM | > 50 µM | 25.2 µM | 36 µM
6 |  | CC(C)=CCC/C(C)=C/CC/C(C)=C/CSc1ccccc1C(=O)NCCCCCCNC(=O)c1ccccc1SC/C=C(\C)CC/C=C(\C)CCC=C(C)C | 40.6 µM | > 50 µM | > 50 µM | > 50 µM | 43.9 µM | > 50 µM | > 50 µM
7 |  | CC(C)=CCC/C(C)=C/CC/C(C)=C/CSc1ccccc1C(=O)NCCNC(=O)c1ccccc1SC/C=C(\C)CC/C=C(\C)CCC=C(C)C | > 50 µM | > 50 µM | > 50 µM | > 50 µM | > 50 µM | > 50 µM | > 50 µM
8 |  | CC(C)=CCC/C(C)=C/CC/C(C)=C/CSc1ccccc1C(=O)NCCOCCNC(=O)c1ccccc1SC/C=C(\C)CC/C=C(\C)CCC=C(C)C | 30 µM | 29.8 µM | 43.8 µM | 34.4 µM | 27.8 µM | 29 µM | 43.5 µM
